Calls of active or inactive are those of the source. The rule behind the calls is not given here.
What was measured:
Rattus norvegicus [1] = species: Rattus norvegicus; test: Effect on exocrine pancreatic secretion in rat; type: functional, organism-based
Rattus norvegicus [2] = test: Induction of pancreatic secretory flow in iv dosed rat measured per 10 mins per gram wet weight of pancreas relative to secretin; type: functional
Rattus norvegicus [3] = test: Induction of pancreatic secretory flow in iv dosed rat measured per 10 mins per gram wet weight of pancreas; type: functional
[4] = Vasolrelaxant activity in rat gastric fundus; type: functional, tissue-based; conditions: Stomach
[5] = Vasolrelaxant activity in guinea pig lung; type: functional; conditions: Cavia porcellus
Cavia porcellus [6] = species: Cavia porcellus; test: Vasolrelaxant activity in guinea pig trachea; type: functional, tissue-based
Cavia porcellus [7] = species: Cavia porcellus; test: Apparent binding affinity to VIP receptor in guinea pig acinar cells assessed as inhibition of VIP-induced cAMP accumulation measured as concentration required to occupy 50% of receptor; type: cell-based
How it was run: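 Dispersed acinar cells from guinea pig pancreas. Apparent affinity for the VIP-preferring receptor was calculated from the fragment's ability to inhibit the cAMP increase caused by 10^-9 M VIP. Values are means (±1 SD) from three separate experiments.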

Cavia porcellus [8] = species: Cavia porcellus; test: Apparent binding affinity to secretin receptor in guinea pig acinar cells assessed as inhibition of secretin-induced cAMP accumulation measured as concentration required to occupy 50% of receptor; type: cell-based
How it was run: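 Dispersed acinar cells from guinea pig pancreas. Apparent affinity for the secretin-preferring receptor was calculated from the fragment's ability to inhibit the cAMP increase caused by 10^-9 M secretin. Values are means (±1 SD) from three separate experiments.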

Compound | Activity (Rattus norvegicus [1]) | Emax (Rattus norvegicus [2]) [%] | Activity (Rattus norvegicus [3]) | Activity [4] | Activity [5] | Activity (Cavia porcellus [6]) | Activity (Cavia porcellus [7]) [×10⁻⁷ M] | Activity (Cavia porcellus [8]) [×10⁻⁷ M]
H-TFTSELSRLRKSARLQRLLQGLV-NH2 | inactive | 20 | 12.9 µL | Active | Active | Active | 10 | 12
H-TFTSELSRLRDSARLQRLLQGLV-NH2 |  |  |  | Active | Active | Active | 46 | 2.3
H-TFTSELSRLRNSARLQRLLQGLV-NH2 | inactive |  | Active |  |  |  | 8 | 1.9
SECRETIN |  |  | Active |  |  |  |  | 
CC[C@H](C)[C@H](NC(=O)[C@H](CO)NC(=O)[C@H](CC(N)=O)NC(=O)[C@H](CC(C)C)NC(=O)[C@H](Cc1ccc(O)cc1)NC(=O)[C@H](CCCCN)NC(=O)[C@H](CCCCN)NC(=O)[C@@H](NC(=O)[C@H](C)NC(=O)[C@H](CCSC)NC(=O)[C@H](CCC(N)=O)NC(=O)[C@H](CCCCN)NC(=O)[C@H](CCCN=C(N)N)NC(=O)[C@H](CC(C)C)NC(=O)[C@H](CCCN=C(N)N)NC(=O)[C@@H](NC(=O)[C@H](Cc1ccc(O)cc1)NC(=O)[C@H](CC(N)=O)NC(=O)[C@H](CC(=O)O)NC(=O)[C@@H](NC(=O)[C@H](Cc1ccccc1)NC(=O)[C@@H](NC(=O)[C@H](C)NC(=O)[C@H](CC(=O)O)NC(=O)[C@H](CO)NC(=O)[C@@H](N)Cc1c[nH]cn1)C(C)C)[C@@H](C)O)[C@@H](C)O)C(C)C)C(=O)N[C@@H](CC(C)C)C(=O)N[C@@H](CC(N)=O)C(N)=O |  |  |  | Active | Active | Active |  | 
